Legend:
[1] = test system: Friend leukemia cell line; assay: Tested […] for the inhibition of proliferation of friend leukemic cells; assay type: functional; conditions: Mus musculus
In short: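 MEL DS19 murine erythroleukemia (Friend) cells, log phase, kept in DMEM with 10% FBS and penicillin/streptomycin at 37 °C in 5% CO2. Seeded at 4 × 10⁴ cells/well with serial compound dilutions; screened at 10 and 50 µM, then dose-response. DMSO at 0.1% in controls. Cells counted by Casy counter after 72 h. Proliferation given as percent of solvent control.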

Histone deacetylase HD2 = target: T1, Histone deacetylase HD2 (Zea mays, UniProt Q94F81); assay: Inhibition of in vitro enzyme activity measured in a highly purified maize Histone deacetylase 2 preparation
T1 sequence (Q94F81 whole entry): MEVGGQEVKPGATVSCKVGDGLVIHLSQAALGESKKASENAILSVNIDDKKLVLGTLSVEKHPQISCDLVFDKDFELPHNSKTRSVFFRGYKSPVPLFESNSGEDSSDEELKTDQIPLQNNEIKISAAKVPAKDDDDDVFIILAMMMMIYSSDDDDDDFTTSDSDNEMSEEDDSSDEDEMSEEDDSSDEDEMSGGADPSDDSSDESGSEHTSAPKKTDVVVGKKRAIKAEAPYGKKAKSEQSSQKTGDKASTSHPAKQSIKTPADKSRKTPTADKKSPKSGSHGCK

Histone deacetylase = assay: Inhibition of in vitro enzyme activity measured in partially purified rat liver Histone deacetylase preparation; assay type: tissue-based

| Compound | IC50 [1] [nM] | IC50 (Histone deacetylase HD2) [nM] | IC50 (Histone deacetylase) [nM] |
| --- | --- | --- | --- |
| O=C(CCCCCCC(=O)NO)NO [SUBEROHYDROXAMIC ACID] |  | 320 | 1150 |
| COC(=O)[C@H](Cc1ccc([N+](=O)[O-])cc1)NC(=O)CCCCCCC(=O)NO | 35000 | 850 | 1340 |
| COC(=O)[C@H](Cc1cccc2ccccc12)NC(=O)CCCCCCC(=O)NO | 22000 | 360 | 130 |
| COC(=O)[C@H](Cc1cccs1)NC(=O)CCCCCCC(=O)NO | 5900 | 700 | 410 |
| O=C(CCCCCCC(=O)N[C@@H](Cc1ccccc1)C(=O)NCCCc1ccccc1)NO | 58000 | 380 | 1010 |
| COC(=O)[C@H](Cc1ccc(OC)cc1)NC(=O)CCCCCCC(=O)NO | 11000 | 250 | 800 |
| O=C(CCCCCCC(=O)N[C@@H](Cc1cccc2ccccc12)C(=O)NCCc1ccccc1)NO | 15000 | 35 | 310 |
| COC(=O)[C@H](Cc1c[nH]c2ccccc12)NC(=O)CCCCCCC(=O)NO | 13000 | 120 | 320 |
| CC(/C=C/C(=O)NO)=C\[C@@H](C)C(=O)c1ccc(N(C)C)cc1 [TRICHOSTATIN] | 40 |  |  |
| COC(=O)[C@@H](NC(=O)CCCCCCC(=O)NO)C(C)C | 6200 | 900 | 380 |

More lines, now with the values ahead:

| IC50 [1] [nM] | IC50 (Histone deacetylase HD2) [nM] | IC50 (Histone deacetylase) [nM] | Compound |
| --- | --- | --- | --- |
| 76000 | 340 | 390 | O=C(CCCCCCC(=O)N[C@H](Cc1ccccc1)C(=O)NCCc1ccccc1)NO |
| 990 | 1000 |  | O=C(CCCCCCC(=O)Nc1ccccc1)NO [VORINOSTAT] |
| 5200 | 40 | 510 | COC(=O)[C@H](Cc1ccc2ccccc2c1)NC(=O)CCCCCCC(=O)NO |
| 15000 | 500 | 800 | COC(=O)[C@H](Cc1ccccc1)NC(=O)CCCCCCC(=O)NO |
| 72000 | 330 | 260 | O=C(CCCCCCC(=O)N[C@@H](Cc1ccccc1)C(=O)NCCc1ccccc1)NO |
| 15000 |  | 790 | O=C(CCCCCCC(=O)N[C@@H](Cc1ccccc1)C(=O)Nc1ccccc1)NO |
| 28000 | 760 | 880 | COC(=O)[C@@H](Cc1ccccc1)NC(=O)CCCCCCC(=O)NO |
| 64000 | 1100 | 840 | NC(=O)[C@H](Cc1ccccc1)NC(=O)CCCCCCC(=O)NO |
| > 100000 | 750 | 1540 | O=C(CCCCCCC(=O)N[C@H](Cc1ccccc1)C(=O)O)NO |
| 69000 | 140 | 460 | O=C(CCCCCCC(=O)N[C@@H](Cc1ccccc1)C(=O)NCc1ccccc1)NO |
| 840 | 210 | 290 | COC(=O)[C@H](Cc1ccc(-c2ccccc2)cc1)NC(=O)CCCCCCC(=O)NO |
| > 100000 | 520 | 330 | O=C(CCCCCCC(=O)N[C@@H](Cc1ccccc1)C(=O)N1CCCC1)NO |

Source: ChEMBL document CHEMBL1135519, “Structure-activity relationships on phenylalanine-containing inhibitors of histone deacetylase: in vitro enzyme inhibition, induction of differentiation, and inhibition of proliferation in Friend leukemic cells” (J Med Chem, 2002)
